How the values were obtained:
Mus musculus = test: Effective dose for the inhibition of acetylcholine induced mouse abdominal contriction was determined in vivo; type: functional; details: Abdomen
Summary of the method: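 Mouse abdominal constriction induced by acetylcholine. Compounds given sc in saline vehicle. ED50 reported in mg/kg sc, with 95% confidence limits, or both values where only two determinations were made.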

Oryctolagus cuniculus [1] = species on record: Oryctolagus cuniculus; test: In vitro antagonist affinity constant was measured on rabbit vas deferens; type: functional
[2] = biological target: Mu-type opioid receptor (Cavia porcellus) (UniProt P97266); test: Dose ratio IC50 after beta-FNA (10e-6 M) 30 min pretreatment on guinea pig ileum and IC50 before beta-FNA treatment against opioid receptor mu in guinea pig ileum; type: tissue-based
Sequence of Mu-type opioid receptor (Cavia porcellus) (P97266 whole entry): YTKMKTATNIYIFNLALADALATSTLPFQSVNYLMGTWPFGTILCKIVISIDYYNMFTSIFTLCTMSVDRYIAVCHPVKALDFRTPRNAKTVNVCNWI

[3] = biological target: Opioid receptors; mu/kappa/delta; test: (§1) In vitro inhibitory activity against opioid receptor in Guinea pig ileum; type: tissue-based, Cavia porcellus
Oryctolagus cuniculus [4] = species on record: Oryctolagus cuniculus; test: In vitro antagonist affinity constant was measured on rabbit vas deferens AT 10e-6 M concentration; type: functional
[5] = as §1; type: functional, tissue-based

Compound	ED50 (Mus musculus)	pKB (Oryctolagus cuniculus [1])	Dose ratio [2]	IC50 [3]	IC50 (Oryctolagus cuniculus [1])	inhibition at 1 µM (Oryctolagus cuniculus [4])	IC50 [5]
C=C1CCC2(c3cccc(O)c3)CCN(CC3CC3)C[C@@H]2C1 (some centres not stated)	1.3 mg/kg	5.8					
C=C1CCC2(c3cccc(O)c3)CCN(CC3CCC3)C[C@@H]2C1 (some centres not stated)	1.06 mg/kg	5.3					
C=C1CC[C@H]2CN(CC3CC3)CCC2(c2cccc(O)c2)C1 (some centres not stated)	0.17 mg/kg	6.3	1.7	0.015 µM			
O=C1CCC2(c3cccc(O)c3)CCN(CC3CCC3)C[C@@H]2C1 (some centres not stated)	> 10 mg/kg						
Oc1cccc(C23CC[C@H](O)C[C@H]2CN(CC2CC2)CC3)c1 (some centres not stated)	> 10 mg/kg						
Oc1cccc(C23CC=CC[C@H]2CN(CC2CCC2)CC3)c1 (some centres not stated)	0.39 mg/kg	5.7	14.7	0.06 µM			
Oc1cccc(C23CC[C@H](O)C[C@H]2CN(CC2CCC2)CC3)c1 (some centres not stated)	> 10 mg/kg						
C=C1C[C@@H](C)[C@H]2CN(CC3CC3)CCC2(c2cccc(O)c2)C1 (some centres not stated)	0.05 mg/kg				28 µM		
C=CCN1CCC2(c3cccc(O)c3)CC(=C)CC[C@H]2C1 (some centres not stated)	0.55 mg/kg	5.5	3.3	0.14 µM			
O=C1CCC2(c3cccc(O)c3)CCN(CC3CC3)C[C@@H]2C1 (some centres not stated)	> 10 mg/kg						
C=CCN1CCC2(c3cccc(O)c3)CC=CC[C@H]2C1 (some centres not stated)	1.91 mg/kg	5.6					
C=C1CC[C@H]2CN(CC3CCC3)CCC2(c2cccc(O)c2)C1 (some centres not stated)	0.23 mg/kg	5.3					
Oc1cccc(C23C=C[C@H](O)C[C@H]2CN(CC2CC2)CC3)c1 (some centres not stated)	> 10 mg/kg	5.6					
Oc1cccc(C23CC=CC[C@H]2CN(CC2CC2)CC3)c1 (some centres not stated)	0.53 mg/kg		2.3	0.09 µM			
CN1CC[C@]23c4c5ccc(O)c4O[C@H]2[C@@H](O)C=C[C@H]3[C@H]1C5 [MORPHINE]	0.47 mg/kg						
Oc1cccc(C23CCCC[C@H]2CN(CC2CC2)CC3)c1 (some centres not stated)	1.09 mg/kg		2.8	0.15 µM		24%	
CC[C@@]12CCN(CC3CC3)C(C(=O)c3ccc(O)cc31)[C@@H]2C [ETHYLKETOCYCLAZOCINE]	0.08 mg/kg						0.0005 µM
C=C1CC[C@H]2CN(C)CCC2(c2cccc(O)c2)C1 (some centres not stated)	0.18 mg/kg	5.9	22	0.06 µM			
O=C1CC[C@H]2CN(CC3CC3)CCC2(c2cccc(O)c2)C1 (some centres not stated)	1.6 mg/kg	6.1	1.4	0.12 µM			
CN1CCC2(c3cccc(O)c3)CC=CC[C@H]2C1 (some centres not stated)	0.5 mg/kg	5.4	> 30	0.13 µM			
C=C1C[C@H](C)[C@H]2CN(CC3CC3)CCC2(c2cccc(O)c2)C1 (some centres not stated)	3.3 mg/kg	4.8					
